“And” between values parts separate entries of the source, which are not always exact repeats. Identical values can stand only once.
Tested on: U2OS
Test: Multiplex assay against U2OS
Assay type: toxicity, cell-based
Settings: human, number of replicates 2
Procedure, shortened: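 Per cents of healthy-nucleus cells form the tubulin, mitochondrial-mass and membrane-permeability phenotype values. Live cells were stained at seeding with Hoechst33342, BioTracker Green Microtubule Cytoskeleton Dye, MitoTracker Red and Annexin V Alexa Fluor 680. After compound addition they were imaged on a CQ1 microscope at 37°C and 5% CO2, and CellPathfinder machine-learning gating split them into Hoechst high-intensity objects or normal cells, normal cells into healthy, pyknosed or fragmented nuclei, and pyknosed cells into mitotic or apoptotic.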

[1] = 12 h, 1 µM, compound concentration 1 uM
[2] = 12 h, 10 µM, compound concentration 10 uM
[3] = 24 h, 1 µM, compound concentration 1 uM
[4] = 24 h, 10 µM, compound concentration 10 uM
[5] = 48 h, 1 µM, compound concentration 1 uM
[6] = 48 h, 10 µM, compound concentration 10 uM

CCc1cnn2c(NCc3ccc[n+]([O-])c3)cc(N3CCCCC3CCO)nc12 (configuration not stated)
Population Apoptotic (%) [1]: 58% and 91%
Population Healthy Nuclei (%) [1]: 22% and 40%
Population Hoechst High Intensity Objects (%) [1]: 0%
Population Membrane Permeable-Phenotype (%) [1]: 25% and 12%
Population Mitochondria Different-Phenotype (%) [1]: 12% and 2%
Population Normal (%) [1]: 100%
Population Pyknosed Nuclei (%) [1]: 34% and 49%
Population Tubulin-Different-Phenotype (%) [1]: 75% and 86%
Population Apoptotic (%) [2]: 78% and 66%
Population Fragmented Nuclei (%) [2]: 17% and 14%
Population Healthy Nuclei (%) [2]: 40% and 47%
Population Hoechst High Intensity Objects (%) [2]: 0%
Population Mitochondria Different-Phenotype (%) [2]: 11% and 0%
Population Mitotic Cells (%) [2]: 21% and 33%
Population Normal (%) [2]: 100%
Population Pyknosed Nuclei (%) [2]: 42% and 38%
Population Tubulin-Different-Phenotype (%) [2]: 44% and 76%
Population Apoptotic (%) [3]: 100%
Population Healthy Nuclei (%) [3]: 20% and 30%
Population Hoechst High Intensity Objects (%) [3]: 0% and 1%
Population Membrane Permeable-Phenotype (%) [3]: 20% and 10%
Population Mitotic Cells (%) [3]: 0%
Population Normal (%) [3]: 100% and 98%
Population Pyknosed Nuclei (%) [3]: 32% and 53%
Population Tubulin-Different-Phenotype (%) [3]: 100% and 82%
Population Apoptotic (%) [4]: 87% and 82%
Population Fragmented Nuclei (%) [4]: 14% and 12%
Population Healthy Nuclei (%) [4]: 34% and 33%
Population Hoechst High Intensity Objects (%) [4]: 4% and 1%
Population Membrane Permeable-Phenotype (%) [4]: 6% and 10%
Population Mitochondria Different-Phenotype (%) [4]: 6% and 8%
Population Mitotic Cells (%) [4]: 12% and 17%
Population Normal (%) [4]: 95% and 98%
Population Pyknosed Nuclei (%) [4]: 51% and 53%
Population Tubulin-Different-Phenotype (%) [4]: 43% and 63%
Population Apoptotic (%) [5]: 100% and 97%
Population Healthy Nuclei (%) [5]: 25% and 16%
Population Hoechst High Intensity Objects (%) [5]: 0% and 3%
Population Membrane Permeable-Phenotype (%) [5]: 12% and 31%
Population Mitochondria Different-Phenotype (%) [5]: 25% and 21%
Population Mitotic Cells (%) [5]: 0% and 2%
Population Normal (%) [5]: 100% and 96%
Population Pyknosed Nuclei (%) [5]: 28% and 74%
Population Tubulin-Different-Phenotype (%) [5]: 75% and 100%
Population Apoptotic (%) [6]: 95% and 82%
Population Fragmented Nuclei (%) [6]: 10% and 19%
Population Healthy Nuclei (%) [6]: 18% and 11%
Population Hoechst High Intensity Objects (%) [6]: 1%
Population Mitochondria Different-Phenotype (%) [6]: 45% and 33%
Population Normal (%) [6]: 98%
Population Pyknosed Nuclei (%) [6]: 71% and 68%
Population Tubulin-Different-Phenotype (%) [6]: 81% and 83%

COc1cccc(Cn2cc(C(=O)Nc3ccc(C)c(S(=O)(=O)N4CCOCC4)c3)c(-c3ccc(C)cc3)n2)c1
Population Apoptotic (%) [1]: 33% and 76%
Population Healthy Nuclei (%) [1]: 46% and 76%
Population Hoechst High Intensity Objects (%) [1]: 0%
Population Membrane Permeable-Phenotype (%) [1]: 7% and 0%
Population Mitochondria Different-Phenotype (%) [1]: 0% and 4%
Population Mitotic Cells (%) [1]: 66% and 23%
Population Normal (%) [1]: 100%
Population Pyknosed Nuclei (%) [1]: 21% and 13%
Population Tubulin-Different-Phenotype (%) [1]: 38% and 54%
Population Apoptotic (%) [2]: 71% and 52%
Population Healthy Nuclei (%) [2]: 45% and 79%
Population Hoechst High Intensity Objects (%) [2]: 0%
Population Membrane Permeable-Phenotype (%) [2]: 47% and 38%
Population Mitochondria Different-Phenotype (%) [2]: 11% and 9%
Population Mitotic Cells (%) [2]: 28% and 47%
Population Normal (%) [2]: 100%
Population Pyknosed Nuclei (%) [2]: 37% and 17%
Population Tubulin-Different-Phenotype (%) [2]: 88% and 90%
Population Apoptotic (%) [3]: 37% and 76%
Population Fragmented Nuclei (%) [3]: 24% and 8%
Population Healthy Nuclei (%) [3]: 48% and 78%
Population Hoechst High Intensity Objects (%) [3]: 0%
Population Mitochondria Different-Phenotype (%) [3]: 14% and 5%
Population Mitotic Cells (%) [3]: 62% and 23%
Population Normal (%) [3]: 100% and 99%
Population Pyknosed Nuclei (%) [3]: 27% and 13%
Population Tubulin-Different-Phenotype (%) [3]: 64% and 65%
Population Apoptotic (%) [4]: 60% and 72%
Population Fragmented Nuclei (%) [4]: 15% and 6%
Population Healthy Nuclei (%) [4]: 46% and 70%
Population Hoechst High Intensity Objects (%) [4]: 0%
Population Membrane Permeable-Phenotype (%) [4]: 44% and 47%
Population Mitotic Cells (%) [4]: 40% and 27%
Population Normal (%) [4]: 100%
Population Pyknosed Nuclei (%) [4]: 38% and 23%
Population Tubulin-Different-Phenotype (%) [4]: 94% and 90%
Population Apoptotic (%) [5]: 45% and 67%
Population Healthy Nuclei (%) [5]: 48% and 83%
Population Hoechst High Intensity Objects (%) [5]: 0%
Population Membrane Permeable-Phenotype (%) [5]: 10% and 3%
Population Mitochondria Different-Phenotype (%) [5]: 10% and 4%
Population Mitotic Cells (%) [5]: 54% and 32%
Population Normal (%) [5]: 100%
Population Pyknosed Nuclei (%) [5]: 26% and 12%
Population Tubulin-Different-Phenotype (%) [5]: 65% and 80%
Population Apoptotic (%) [6]: 73% and 70%
Population Fragmented Nuclei (%) [6]: 7% and 21%
Population Healthy Nuclei (%) [6]: 63% and 32%
Population Hoechst High Intensity Objects (%) [6]: 0%
Population Membrane Permeable-Phenotype (%) [6]: 56% and 33%
Population Mitochondria Different-Phenotype (%) [6]: 21% and 16%
Population Mitotic Cells (%) [6]: 26% and 29%
Population Normal (%) [6]: 99% and 100%
Population Pyknosed Nuclei (%) [6]: 28% and 45%
Population Tubulin-Different-Phenotype (%) [6]: 85% and 100%
